From ChEMBL document CHEMBL2417450, “Antitumor properties of substituted (αE)-α-(1H-indol-3-ylmethylene)benzeneacetic acids or amides” (Bioorg Med Chem, 2013)
Active and inactive are the calls of the source. The calls are words filed in the database; no cut-off is given here.

Key:
DU-145 [1] = experiment: Cytotoxicity against human DU145 cells assessed as cell viability after 72 hrs by MTT assay; format: functional, cell-based; conditions: DU-145, 72 h
Outline: (§1)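 Cells were grown at 37 °C in humidified 5% CO2/95% air. DU145 and A549 were kept in DMEM with 10% FCS, glutamine and nonessential amino acids. LNCaP, KB and M14 were kept in RPMI with 10% FCS, and Caco2 in MEM with 10% FCS. For the MTT assay, 1 × 10^4 cells were seeded per well and preincubated 24 h, then treated 72 h (DMSO ≤0.1%). MTT (0.5% in PBS) was added 4 h before the end, formazan was dissolved in DMSO, and OD was read at 550 nm. Triplicates were run.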

[2] = Cytotoxicity against human fibroblasts assessed as cell viability after 72 hrs by MTT assay relative to control; format: cell-based, Fibroblast; set-up: concentration or dose not given beside the values; conditions: read-out: Activity
M14 = experiment: Cytotoxicity against human M14 cells assessed as cell viability after 72 hrs by MTT assay; format: functional, cell-based; conditions: M14, 72 h; outline: as §1
KB = experiment: Cytotoxicity against human KB cells assessed as cell viability after 72 hrs by MTT assay; format: functional, cell-based; outline: as §1
A549 = experiment: Cytotoxicity against human A549 cells assessed as cell viability after 72 hrs by MTT assay; format: functional, cell-based; conditions: A549, 72 h; outline: as §1
LNCaP = experiment: Cytotoxicity against human LNCAP cells assessed as cell viability after 72 hrs by MTT assay; format: functional, cell-based; outline: as §1
Caco-2 = experiment: Cytotoxicity against human Caco2 cells assessed as cell viability after 72 hrs by MTT assay; format: functional, cell-based; conditions: Caco-2, 72 h; outline: as §1
DU-145 [3] = experiment: Increase in p21 protein expression in human DU145 cells at 0.1 uM after 72 hrs by Western blotting analysis; format: functional, cell-based; conditions: 1 uM, in the assay text read “1 uM” for “0.1 uM”
Outline: (§2)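 DU145 cells were treated 72 h, rinsed in PBS and lysed in 2% SDS buffer (50 mM Tris-HCl pH 6.8, protease inhibitors, 2 mM orthovanadate, 1 mM NaF, 1 mM pyrophosphate). Protein was quantified by BCA, and equal protein was run on 10% SDS-PAGE and blotted to nitrocellulose. Blots were blocked in 5% milk TBS-Tween 0.1%, detected by ECL and normalized to β-actin. Results are mean SEM of three experiments, with Student's t test versus control.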

DU-145 [4] = experiment: Effect on total ERK1/2 protein level in human DU145 cells at 0.1 uM after 72 hrs by Western blotting analysis; format: functional, cell-based; outline: as §2
[5] = molecular target: Glycogen synthase kinase-3 beta (Homo sapiens) (UniProt P49841); experiment: Inhibition of GSK3beta phosphorylation at Ser9 in human DU145 cells at 1 uM after 72 hrs by Western blotting analysis; format: cell-based; conditions: DU-145; outline: as §2
[6] = molecular target: T1, Mitogen-activated protein kinase; ERK1/ERK2 (Homo sapiens) (UniProt P27361+P28482); experiment: Inhibition of ERK1/2 phosphorylation at Thr202/Tyr204 in human DU145 cells at 1 uM after 72 hrs by Western blotting analysis relative to control; format: cell-based; conditions: DU-145; outline: as §2
[7] = molecular target: RAC-alpha serine/threonine-protein kinase (Homo sapiens) (UniProt P31749); experiment: Inhibition of AKT phosphorylation at Ser473 in human DU145 cells at 1 uM after 72 hrs by Western blotting analysis relative to control; format: cell-based; conditions: DU-145; outline: as §2
[8] = molecular target: T1, Mitogen-activated protein kinase; ERK1/ERK2 (Homo sapiens); experiment: Inhibition of ERK1/2 phosphorylation at Thr202/Tyr204 in human DU145 cells at 0.1 uM after 72 hrs by Western blotting analysis relative to control; format: cell-based; conditions: DU-145; outline: as §2
DU-145 [9] = experiment: Decrease in total GSK3beta protein level in human DU145 cells at 1 uM after 72 hrs by Western blotting analysis; format: functional, cell-based; outline: as §2
[10] = molecular target: Glycogen synthase kinase-3 beta (Homo sapiens) (UniProt P49841); experiment: Inhibition of GSK3beta phosphorylation at Ser9 in human DU145 cells at 0.1 uM after 72 hrs by Western blotting analysis; format: cell-based; conditions: DU-145; outline: as §2
DU-145 [11] = experiment: Effect on total AKT protein level in human DU145 cells at 1 uM after 72 hrs by Western blotting analysis; format: functional, cell-based; outline: as §2
DU-145 [12] = experiment: Effect on total ERK1/2 protein level in human DU145 cells at 1 uM after 72 hrs by Western blotting analysis; format: functional, cell-based; outline: as §2
DU-145 [13] = experiment: Effect on total AKT protein level in human DU145 cells at 0.1 uM after 72 hrs by Western blotting analysis; format: functional, cell-based; outline: as §2
DU-145 [14] = experiment: Decrease in total GSK3beta protein level in human DU145 cells at 0.1 uM after 72 hrs by Western blotting analysis; format: functional, cell-based; conditions: 1 uM, in the assay text read “1 uM” for “0.1 uM”; outline: as §2
[15] = molecular target: RAC-alpha serine/threonine-protein kinase (Homo sapiens) (UniProt P31749); experiment: Inhibition of AKT phosphorylation at Ser473 in human DU145 cells at 0.1 uM after 72 hrs by Western blotting analysis relative to control; format: cell-based; conditions: DU-145; outline: as §2
[16] = molecular target: T2, AKT/p21CIP1 (Homo sapiens) (UniProt P38936+P31749); experiment: Inhibition of AKT/p21CIP1 in human DU145 cells assessed as decrease in ratio of phosphorylated retinoblastoma level to unphosphorylated retinoblastoma level at 0.1 uM after 72 hrs by Western blotting analysis; format: cell-based; conditions: DU-145, 1 uM, in the assay text read “1 uM” for “0.1 uM”
Outline: (§3)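 DU145 cells were treated 72 h and lysed in 2% SDS buffer. Equal protein was resolved by SDS-PAGE and probed for phospho-Rb Ser249/Thr252, total Rb (1:200 each) and α-tubulin. Bands were visualized on autoradiography film and read densitometrically relative to α-tubulin. The p-Rb/Rb ratio was compared with control. Results are mean SEM of three experiments, with Student's t test.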

DU-145 [17] = experiment: Increase in p21 protein expression in human DU145 cells at 1 uM after 72 hrs by Western blotting analysis; format: functional, cell-based; outline: as §2
[18] = molecular target: T2, AKT/p21CIP1 (Homo sapiens); experiment: Inhibition of AKT/p21CIP1 in human DU145 cells assessed as decrease in ratio of phosphorylated retinoblastoma level to unphosphorylated retinoblastoma level at 1 uM after 72 hrs by Western blotting analysis; format: cell-based; conditions: DU-145; outline: as §3

Sequence of RAC-alpha serine/threonine-protein kinase (Homo sapiens) (P31749 whole entry): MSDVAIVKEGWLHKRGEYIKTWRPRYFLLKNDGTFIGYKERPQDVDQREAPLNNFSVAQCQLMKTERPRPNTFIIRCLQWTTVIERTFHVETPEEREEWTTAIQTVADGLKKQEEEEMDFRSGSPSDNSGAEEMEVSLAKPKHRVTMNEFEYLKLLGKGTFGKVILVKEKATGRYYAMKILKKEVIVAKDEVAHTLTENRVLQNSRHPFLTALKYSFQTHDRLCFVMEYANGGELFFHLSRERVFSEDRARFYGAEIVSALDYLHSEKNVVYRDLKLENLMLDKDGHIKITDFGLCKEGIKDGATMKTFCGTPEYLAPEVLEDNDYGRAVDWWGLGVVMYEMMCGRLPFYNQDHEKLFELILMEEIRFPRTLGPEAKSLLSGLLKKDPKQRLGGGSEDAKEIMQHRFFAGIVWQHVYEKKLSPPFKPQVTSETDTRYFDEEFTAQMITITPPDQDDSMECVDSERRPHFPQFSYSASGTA
Sequence of Glycogen synthase kinase-3 beta (Homo sapiens) (P49841 whole entry, looked up): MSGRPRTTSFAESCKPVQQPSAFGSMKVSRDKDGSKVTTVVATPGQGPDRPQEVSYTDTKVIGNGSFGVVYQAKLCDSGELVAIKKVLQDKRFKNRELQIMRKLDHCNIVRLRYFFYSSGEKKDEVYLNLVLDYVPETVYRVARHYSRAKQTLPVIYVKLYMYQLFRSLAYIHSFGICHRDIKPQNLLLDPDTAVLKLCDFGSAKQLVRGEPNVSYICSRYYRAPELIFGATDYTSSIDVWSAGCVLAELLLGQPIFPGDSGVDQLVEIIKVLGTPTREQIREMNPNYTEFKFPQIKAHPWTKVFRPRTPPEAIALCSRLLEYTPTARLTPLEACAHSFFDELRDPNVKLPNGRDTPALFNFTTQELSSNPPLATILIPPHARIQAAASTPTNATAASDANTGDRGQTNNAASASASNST
T1 sequence (P27361 whole entry, looked up): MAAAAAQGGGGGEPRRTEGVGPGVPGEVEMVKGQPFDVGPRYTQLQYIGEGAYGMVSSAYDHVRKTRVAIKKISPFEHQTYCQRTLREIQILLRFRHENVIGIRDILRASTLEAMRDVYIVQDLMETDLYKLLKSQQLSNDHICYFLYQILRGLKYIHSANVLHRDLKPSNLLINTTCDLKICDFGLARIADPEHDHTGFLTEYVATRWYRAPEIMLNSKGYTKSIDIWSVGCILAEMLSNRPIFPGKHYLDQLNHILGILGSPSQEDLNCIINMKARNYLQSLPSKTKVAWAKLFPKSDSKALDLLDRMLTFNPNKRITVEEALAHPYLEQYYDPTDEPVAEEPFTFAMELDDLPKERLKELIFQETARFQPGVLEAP
T1 sequence (P28482 whole entry, looked up): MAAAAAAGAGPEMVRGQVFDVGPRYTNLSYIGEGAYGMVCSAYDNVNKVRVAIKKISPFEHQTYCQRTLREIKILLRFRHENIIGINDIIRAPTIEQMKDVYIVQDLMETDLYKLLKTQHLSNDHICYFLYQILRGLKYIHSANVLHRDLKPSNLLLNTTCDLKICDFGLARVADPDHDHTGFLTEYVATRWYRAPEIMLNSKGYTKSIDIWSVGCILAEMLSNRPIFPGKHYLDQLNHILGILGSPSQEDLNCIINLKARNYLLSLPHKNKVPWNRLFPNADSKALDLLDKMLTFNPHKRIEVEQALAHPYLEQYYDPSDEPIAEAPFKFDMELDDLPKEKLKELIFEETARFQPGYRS

SMILES	IC50 (DU-145 [1]) [µM]	viability at 72 h [2] [%]	IC50 (M14) [µM]	IC50 (KB) [µM]	IC50 (A549) [µM]	IC50 (LNCaP) [µM]	IC50 (Caco-2) [µM]	also measured
COc1ccc(Cn2cc(/C=C(/C(=O)O)c3ccccc3)c3cc(OCc4ccccc4)ccc32)cc1	0.86	85	64.5	97	1	38.2		
COc1cccc(/C(=C\c2cn(C(C)=O)c3ccc(OCc4ccccc4)cc23)C(=O)O)c1	1.08	85	> 100	> 100	45.2	65.1		
COc1ccccc1/C(=C\c1cn(C(C)=O)c2ccc(OCc3ccccc3)cc12)C(=O)O	1.01	85	> 100	> 100	57.2	48.5		
NC(=O)/C(=C/c1c[nH]c2ccccc12)c1ccccc1	33.3	85	45.4	> 100			> 100	
O=C(O)/C(=C/c1c[nH]c2ccccc12)c1ccccc1	> 100	85	> 100	> 100			> 100	
CC(=O)n1cc(/C=C(/C(=O)O)c2ccc3c(c2)OCO3)c2cc(OCc3ccccc3)ccc21	1.15	85	> 100	> 100	53.6	99.1		
COc1ccc(/C(=C\c2c[nH]c3ccccc23)C(N)=O)cc1	40	85	53	86.2			> 100	
COc1cc(OC)cc(/C(=C\c2cn(C(C)=O)c3ccc(OCc4ccccc4)cc23)C(=O)O)c1	0.88	85	94	30.4	26	26.1		
COc1cc(/C(=C\c2cn(C(C)=O)c3ccc(OCc4ccccc4)cc23)C(=O)O)cc(OC)c1OC	0.95	85	57.1	> 100	89.1	59.6		
NC(=O)/C(=C/c1c[nH]c2ccc(OCc3ccccc3)cc12)c1ccccc1	30.9	85	> 100	40.3			> 100	
CC(=O)n1cc(/C=C(/C(=O)O)c2ccc(OCc3ccccc3)cc2)c2cc(OCc3ccccc3)ccc21	1.41	85	58.2	43	44.1	77.7		
COc1ccc(/C(=C\c2c[nH]c3ccccc23)C(=O)O)cc1	> 100	85	> 100	> 100			> 100	
CC(=O)n1cc(/C=C(/C(=O)O)c2ccc(Cl)cc2)c2cc(OCc3ccccc3)ccc21	1.13	85	> 100	> 100	52.3	> 100		
COc1ccc(/C(=C\c2c[nH]c3ccc(OCc4ccccc4)cc23)C(N)=O)cc1	39.8	85	> 100	> 100			> 100	
O=C(O)/C(=C/c1c[nH]c2ccc(OCc3ccccc3)cc12)c1ccccc1	34.7	85	95.2	55.5			41.6	
CC(=O)n1cc(/C=C(/C(=O)O)c2ccccc2)c2cc(OCc3ccccc3)ccc21	26.7	85	> 100	55.5	57.5	> 100		
COc1ccc(OC)c(/C(=C\c2cn(C(C)=O)c3ccc(OCc4ccccc4)cc23)C(=O)O)c1	0.83	85	87.1	> 100	54.5	44.1		
COc1ccc(/C(=C\c2cn(C(C)=O)c3ccc(OCc4ccccc4)cc23)C(=O)O)cc1OC	1.05	85	65.5	96.7	54.8	> 100		
COc1ccc(/C(=C\c2c[nH]c3ccc(OCc4ccccc4)cc23)C(=O)O)cc1	38.1	85	58.4	38.5			> 100	
COc1ccc(/C(=C\c2cn(C(C)=O)c3ccc(OCc4ccccc4)cc23)C(=O)O)cc1	0.91	85	> 100	> 100	> 100	85		Activity (DU-145 [3]): Active; Activity (DU-145 [4]): inactive; inhibition [5]: inactive; inhibition [6]: 40%; inhibition [7]: 20%; inhibition [8]: Active; Activity (DU-145 [9]): Active; inhibition [10]: inactive; Activity (DU-145 [11]): inactive; Activity (DU-145 [12]): inactive; Activity (DU-145 [13]): inactive; Activity (DU-145 [14]): Active; inhibition [15]: Active; inhibition [16]: Active; Activity (DU-145 [17]): Active; inhibition [18]: Active
